This passage reports EC50, MCC and CC50 results from ChEMBL document CHEMBL1255569, “Synthesis of ester prodrugs of 9-(S)-[3-hydroxy-2-(phosphonomethoxy)propyl]-2,6-diaminopurine (HPMPDAP) as anti-poxvirus agents” (J Med Chem, 2010).

Molecules are shown by their SMILES.

For one series, the system named is Vaccinia virus. Put plainly: Antiviral activity against Vaccinia virus infected in HEL assessed as reduction in virus-induce cytopathicity. To be noted: Orthopoxvirus vaccinia. It counts as functional, organism-based. For orientation: Damage to the host cells serves as the signal in cytopathic effect assays.
Series [1] has as its system Human betaherpesvirus 5. Put plainly: Antiviral activity against Human cytomegalovirus AD169 infected in HEL assessed as reduction in virus-induce cytopathicity. The class given is functional, organism-based. The following applies: Human betaherpesvirus 5, AD169.
Series [2] concerns Human betaherpesvirus 5. Put plainly: Antiviral activity against Human cytomegalovirus Davis infected in HEL assessed as reduction in virus-induce cytopathicity. It counts as functional, organism-based. To be noted: Human betaherpesvirus 5, Davis.
For the next series, the system named is Human betaherpesvirus 6. Kind of series: Antiviral activity against Human herpesvirus 6 infected in HEL assessed as reduction in virus-induce cytopathicity. It counts as functional, organism-based.
Series [3] can be described thus: Cytotoxicity against HEL assessed as change in cell morphology. The class given is cell-based. The following applies: human, HEL cells. Summed up:
(§1)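 Microscopic inspection of cultures exposed to test compounds. MCC is the minimum compound concentration causing a microscopically detectable alteration of cell morphology.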

Series [4] is described as follows: Cytotoxicity against human HSB2 cells assessed as change in cell morphology. It counts as cell-based, CCRF-HSB-2. Summed up:
as §1

Series [5] can be described thus: Cytotoxicity against HEL. It counts as cell-based. The following applies: human, HEL cells. Summed up: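 HEL cells were seeded at 5 × 10³ cells/well and allowed to proliferate for 24 h, then given medium with graded compound concentrations. After 3 days at 37 °C, cells were counted with a Coulter counter. CC50 (μM) is the concentration halving proliferation relative to untreated controls, estimated from plots of cell number (% of control) against concentration.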

In series [6] the test system is Human alphaherpesvirus 1. Kind of series: Antiviral activity against HSV1 KOS infected in HEL assessed as reduction in virus-induce cytopathicity. It counts as functional, organism-based. The following applies: Human alphaherpesvirus 1, KOS.
Series [7] concerns Human alphaherpesvirus 1. Kind of series: Antiviral activity against acyclovir-resistant HSV1 KOS infected in HEL assessed as reduction in virus-induce cytopathicity. It counts as functional, organism-based. The following applies: Human alphaherpesvirus 1, KOS.
A further series deals with Human alphaherpesvirus 2. Kind of series: Antiviral activity against […] infected in HEL assessed as reduction in virus-induce cytopathicity. It counts as functional, organism-based. To be noted: Human alphaherpesvirus 2, strain G.
In series [8] the test system is Human alphaherpesvirus 3. Put plainly: Antiviral activity against acyclovir-resistant VZV OKA infected in HEL assessed as reduction in virus-induce cytopathicity. The following applies: Human alphaherpesvirus 3, OKA.
Series [9] concerns Human alphaherpesvirus 3. Kind of series: Antiviral activity against acyclovir-resistant VZV 07/1 infected in HEL assessed as reduction in virus-induce cytopathicity. To be noted: Human alphaherpesvirus 3, 07/1.

One may read the EC50 as the midpoint of the concentration-response curve. One may read the CC50 as the concentration giving 50% cytotoxicity.

As for `CC(C)OC(=O)[C@@H](CO[P@@]1(=O)CO[C@@H](Cn2cnc3c(N)nc(N)nc32)CO1)NC(=O)[C@@H](N)C(C)C`, the EC50 with Vaccinia virus was 2620 nM; in the series on Human betaherpesvirus 5 [1], 15200 nM; in the series on Human betaherpesvirus 5 [2] it was 22100 nM; with Human betaherpesvirus 6 it was more than 177 µM; in the series with Human alphaherpesvirus 1 [6], 7970 nM; with Human alphaherpesvirus 1 [7], 7100 nM. For the same compound, the EC50 in the series on Human alphaherpesvirus 2 was found to be 1420 nM; with Human alphaherpesvirus 3 [8] it was 1060 nM; in the series with Human alphaherpesvirus 3 [9], 250 nM. The MCC in series [3] and in series [4] was more than 177 µM throughout. Also, in series [5], the midpoint of cytotoxicity, the CC50, lay at 148 µM.

For `Nc1nc(N)c2ncn(C[C@@H](CO)OCP(=O)(O)OCC(F)(F)F)c2n1`, the EC50 is 7950 nM with Vaccinia virus; 44000 nM in the series with Human betaherpesvirus 5 [1]; 54200 nM in the series on Human betaherpesvirus 5 [2]; more than 62 µM in the series with Human betaherpesvirus 6; 5600 nM with Human alphaherpesvirus 1 [6]; 5000 nM in the series on Human alphaherpesvirus 1 [7]. The EC50 was 10700 nM in the series with Human alphaherpesvirus 2, 2270 nM in the series with Human alphaherpesvirus 3 [8] and 430 nM with Human alphaherpesvirus 3 [9]. Besides, the MCC in [3] is more than 250 µM; in [4], more than 62 µM. In series [5], this compound gave a CC50 of more than 250 µM.

On to `CCCCCCCCCCCCCCCCOCCCOP1(=O)CO[C@@H](Cn2cnc3c(N)nc(N)nc32)CO1` (stereo not given in full), for which the EC50 worked out at 11 nM in the series with Vaccinia virus; 34 nM with Human betaherpesvirus 5 [1]; 21 nM in the series with Human betaherpesvirus 5 [2]; 0.16 µM in the series with Human betaherpesvirus 6; 31 nM in the series on Human alphaherpesvirus 1 [6]; 53 nM with Human alphaherpesvirus 1 [7]. In addition, the EC50 in the series with Human alphaherpesvirus 2 is 53 nM; in the series on Human alphaherpesvirus 3 [8], 12 nM; in the series with Human alphaherpesvirus 3 [9] it was 1.7 nM. Also, the MCC came to 6.9 µM in series [3] and 8.6 µM in series [4]. Further, the CC50 in series [5] amounted to 13.7 µM.

Regarding `CCCCCCCCCCCCCCCCCCOCCOP(=O)(O)CO[C@H](CO)Cn1cnc2c(N)nc(N)nc21`, the EC50 was 0.74 nM in the series on Vaccinia virus; 41 nM with Human betaherpesvirus 5 [1]; 9.4 nM with Human betaherpesvirus 5 [2]; 34.6 µM in the series with Human betaherpesvirus 6; 0.8 nM in the series with Human alphaherpesvirus 1 [6]; 0.85 nM in the series on Human alphaherpesvirus 1 [7]. Further, the EC50 in the series on Human alphaherpesvirus 2 was 2.2 nM; in the series with Human alphaherpesvirus 3 [8], 1.3 nM; with Human alphaherpesvirus 3 [9], 0.08 nM. The results for the MCC in series [3] and in [4] were not below 6.3 µM and not below 39.3 µM, respectively. This compound also came in with a CC50 in series [5] of 18.8 µM.

As for `Nc1nc(N)c2ncn(C[C@H]3COP(=O)(O)CO3)c2n1`, the EC50 is 530 nM in the series on Vaccinia virus; 15000 nM in the series with Human betaherpesvirus 5 [1]; 10000 nM in the series on Human betaherpesvirus 5 [2]; 3600 nM with Human alphaherpesvirus 1 [6]; 3600 nM in the series with Human alphaherpesvirus 1 [7]; 4330 nM in the series on Human alphaherpesvirus 2. The EC50 in the series on Human alphaherpesvirus 3 [8] was 370 nM; in the series on Human alphaherpesvirus 3 [9] it was 770 nM. The MCC in [3] was more than 333 µM. This compound gave a CC50 in series [5] of more than 333 µM.

With `O=c1[nH]c(=O)n([C@H]2C[C@H](O)[C@@H](CO)O2)cc1/C=C/Br` [BRIVUDINE], the figures for the CC50 in [3] and in series [5] were more than 300 µM and 339 µM, respectively. The EC50 in the series on Human alphaherpesvirus 1 [6] is 30 nM; with Human alphaherpesvirus 1 [7], more than 150000 nM; with Human alphaherpesvirus 2, 75300 nM; in the series on Human alphaherpesvirus 3 [8], 16 nM; with Human alphaherpesvirus 3 [9], 137000 nM.

Turning to `Nc1nc2c(ncn2COC(CO)CO)c(=O)[nH]1` [GANCICLOVIR], the values for the EC50 in the series with Human betaherpesvirus 5 [1] and with Human betaherpesvirus 5 [2] were 9400 nM and 10200 nM, respectively. In addition, in series [3], the MCC is not below 392 µM. The same compound came in with a CC50 in [5] of 1080 µM.

In the case of `CCCCCCCCCCCCCCCCCCOCCO[P@]1(=O)CO[C@@H](Cn2cnc3c(N)nc(N)nc32)CO1`, the EC50 with Vaccinia virus is 52 nM; in the series on Human betaherpesvirus 5 [1], 15 nM; in the series with Human betaherpesvirus 5 [2], 3.4 nM; with Human betaherpesvirus 6, more than 42 µM; in the series on Human alphaherpesvirus 1 [6], 30 nM; in the series with Human alphaherpesvirus 1 [7], 17 nM. The values for the half-maximal effective concentration (EC50) with Human alphaherpesvirus 2, in the series on Human alphaherpesvirus 3 [8] and in the series on Human alphaherpesvirus 3 [9] were 37 nM, 45 nM and 10 nM, respectively. Besides, the MCC in series [3] is 6.7 µM; in series [4], 0.5 µM. It took 129 µM to reach half-maximal cytotoxicity in series [5] (CC50).

In the case of `Nc1nc2c(ncn2COCCO)c(=O)[nH]1` [ACYCLOVIR], the MCC in series [3] is more than 444 µM; in series [5] it was 1.58 mM. For the same compound, the EC50 is 125000 nM in the series with Human alphaherpesvirus 1 [7] and 300 nM in the series with Human alphaherpesvirus 2.

On to `CCCCCCCCCCCCCCCCOCCCOP(=O)(O)CO[C@H](CO)Cn1cnc2c(N)nc(N)nc21`, for which the EC50 in the series on Vaccinia virus stood at 0.74 nM; in the series with Human betaherpesvirus 5 [1], 21 nM; in the series with Human betaherpesvirus 5 [2] it was 3.7 nM; in the series on Human betaherpesvirus 6, 10.3 µM; with Human alphaherpesvirus 1 [6] it was 4.5 nM; with Human alphaherpesvirus 1 [7] it was 2.7 nM. In addition, the EC50 in the series on Human alphaherpesvirus 2 is 7.1 nM; with Human alphaherpesvirus 3 [8] it was 2.7 nM; in the series with Human alphaherpesvirus 3 [9] it was 0.21 nM. The MCC in series [3] was not below 6.4 µM; in series [4], 40 µM. The compound further came in with a CC50 in series [5] not below 161 µM.

Take `CCCCOC(=O)c1ccccc1OP1(=O)CO[C@@H](Cn2cnc3c(N)nc(N)nc32)CO1` (stereo not given in full): the EC50 is 2300 nM with Vaccinia virus; 11500 nM in the series on Human betaherpesvirus 5 [1]; 6800 nM in the series on Human betaherpesvirus 5 [2]; more than 205 µM with Human betaherpesvirus 6; 5360 nM in the series on Human alphaherpesvirus 1 [6]; 3100 nM in the series on Human alphaherpesvirus 1 [7]. In addition, the EC50 came to 3760 nM in the series with Human alphaherpesvirus 2, 530 nM in the series on Human alphaherpesvirus 3 [8] and 120 nM in the series with Human alphaherpesvirus 3 [9]. Besides, the results for the MCC in series [3] and in series [4] were 103 µM and not below 205 µM, respectively. The compound further came in with a CC50 in [5] of 168 µM.

As to `Nc1nc(N)c2ncn(C[C@@H](CO)OCP(=O)(O)O)c2n1`, the EC50 in the series on Vaccinia virus was found to be 500 nM; in the series on Human betaherpesvirus 5 [1] it was 11200 nM; with Human betaherpesvirus 5 [2], 6400 nM; in the series on Human betaherpesvirus 6 it was 17.6 µM; in the series with Human alphaherpesvirus 1 [6], 2860 nM; in the series on Human alphaherpesvirus 1 [7], 1350 nM. The EC50 was 2830 nM with Human alphaherpesvirus 2, 220 nM with Human alphaherpesvirus 3 [8] and 8.2 nM with Human alphaherpesvirus 3 [9]. For the same compound, the MCC in [3] was more than 314 µM; in [4], 126 µM. In series [5], this compound had a CC50 of more than 314 µM.

For the compound `CCCCCCCCCCCCCCCCOCCO[P@]1(=O)CO[C@@H](Cn2cnc3c(N)nc(N)nc32)CO1`, the EC50 is 3.5 nM in the series on Vaccinia virus; 15 nM with Human betaherpesvirus 5 [1]; 8 nM in the series with Human betaherpesvirus 5 [2]; more than 44 µM with Human betaherpesvirus 6; 26 nM with Human alphaherpesvirus 1 [6]; 17 nM with Human alphaherpesvirus 1 [7]. Also, the figures for the EC50 in the series with Human alphaherpesvirus 2, in the series with Human alphaherpesvirus 3 [8] and with Human alphaherpesvirus 3 [9] were 26 nM, 4 nM and 0.7 nM, respectively. The MCC in [3] is 35.2 µM; in series [4], 0.5 µM. Further, the CC50 in [5] worked out at 28.1 µM.

Turning to `CCCCCCCCCCCCCCCCOCCO[P@@]1(=O)CO[C@@H](Cn2cnc3c(N)nc(N)nc32)CO1`, the EC50 in the series with Vaccinia virus is 2.6 nM; with Human betaherpesvirus 5 [1] it was 11 nM; in the series with Human betaherpesvirus 5 [2], 5 nM; in the series on Human betaherpesvirus 6, more than 44 µM; with Human alphaherpesvirus 1 [6], 10 nM; in the series on Human alphaherpesvirus 1 [7] it was 7 nM. The figures for the EC50 in the series with Human alphaherpesvirus 2, in the series with Human alphaherpesvirus 3 [8] and in the series with Human alphaherpesvirus 3 [9] were 8 nM, 1.8 nM and 0.18 nM, respectively. The MCC was found to be 35.2 µM in series [3] and 0.5 µM in series [4]. The compound further came in with a CC50 in series [5] of 30 µM.

Consider `Nc1ccn(C[C@@H](CO)OCP(=O)(O)O)c(=O)n1` [CIDOFOVIR], for which the EC50 in the series on Vaccinia virus worked out at 7300 nM; in the series on Human betaherpesvirus 5 [1] it was 1140 nM; in the series with Human betaherpesvirus 5 [2], 790 nM; with Human alphaherpesvirus 1 [6], 1620 nM; in the series with Human alphaherpesvirus 1 [7], 1370 nM; in the series on Human alphaherpesvirus 2, 2190 nM. Moreover, the EC50 was 130 nM with Human alphaherpesvirus 3 [8] and 110 nM in the series on Human alphaherpesvirus 3 [9]. Moreover, the MCC in [3] was not below 317 µM. In [5], this compound came in with a CC50 of 511 µM.
